Bioassay records from PubChem.
MrgX1 allo act – positive allosteric modulators of MrgX1, primary screen, HEK293 cells, Fluo-4 calcium flux. FDSS; stronger effect = higher value. B-score at 10 µM. 310,000 compounds, 0.63% hits;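 active = plate-corrected calcium response at least 3 library SD above typical, normal starting fluorescence, not activating the receptor alone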;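 also: compound read alongside a low EC10 to EC30 dose of BAM8-22 agonist; peak minus trough fluorescence over baseline measured at the second addition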
Target sequence (Q96LB2 whole entry, looked up): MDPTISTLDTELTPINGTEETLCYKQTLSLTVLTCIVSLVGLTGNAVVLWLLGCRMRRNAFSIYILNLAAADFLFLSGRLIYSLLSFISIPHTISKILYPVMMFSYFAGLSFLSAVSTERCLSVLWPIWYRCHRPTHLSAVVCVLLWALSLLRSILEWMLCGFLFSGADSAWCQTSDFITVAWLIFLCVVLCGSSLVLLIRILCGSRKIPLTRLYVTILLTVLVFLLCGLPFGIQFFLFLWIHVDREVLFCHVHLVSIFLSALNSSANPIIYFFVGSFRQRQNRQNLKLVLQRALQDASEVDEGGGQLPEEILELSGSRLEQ
MrgX1 antag – antagonists of human MrgX1 receptor, primary screen, HEK293 cells, Fluo-4 calcium flux | Mas-related G-protein coupled receptor member X1 (Homo sapiens), Q96LB2 | BAM8-22 antagonism; stronger effect = lower value | B-score at 10 µM | 310,000 compounds, 1.3% hits;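 active = calcium-response B-score plate-corrected more than 3 library SD below zero, starting fluorescence within 5 deviations, no agonist response on first addition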;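 also: peak minus trough fluorescence over baseline after final BAM8-22 challenge near maximal dose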
RGS4 inh – RGS4 inhibitors, primary screen, cell-based, HEK293 M3R inducible RGS4, calcium flux | AID 463165, 2010 | Regulator of G-protein signaling 4 (Homo sapiens), P49798 | 310,000 compounds, 0.45% hits | Fluo-4 calcium flux; stronger effect = higher value; triggered by carbachol at its EC20 | B-score at 10 µM;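 active = B-score, a plate-corrected calcium signal, over three deviations above library mean, with baseline fluorescence within five deviations of library mean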;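 also: RGS4 expression induced by doxycycline in cells with stable M3 receptor; B-score is computed from the integrated fluorescence ratio over baseline after carbachol; higher B-score means a larger calcium signal and so more RGS4 inhibition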
Target sequence (P49798 whole entry, looked up): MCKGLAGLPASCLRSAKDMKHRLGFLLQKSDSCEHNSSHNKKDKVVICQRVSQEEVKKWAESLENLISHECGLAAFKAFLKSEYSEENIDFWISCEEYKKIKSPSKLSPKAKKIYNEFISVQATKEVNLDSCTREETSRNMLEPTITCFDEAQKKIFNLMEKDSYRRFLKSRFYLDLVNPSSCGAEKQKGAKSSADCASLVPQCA
MrgX1 agonist – agonists of human MrgX1 receptor, primary screen, HEK293 cells, Fluo-4 calcium flux. 310,000 compounds, 0.44% hits. B-score at 10 µM. Fluo-4 calcium fluorescence, agonist mode; stronger effect = higher value. AID 588627, 2011;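 active = calcium response B-score plate-corrected fluorescence ratio at least 3 library SD, with starting fluorescence B-score inside 5 SD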
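Material: MrgX1-expressing HEK293 cells / Dosing: compound as first of three additions / Incubation: overnight seeding, then 1 h dark dye loading / Signal: Fluo-4 NW calcium fluorescence / Evaluation: B-scored fluorescence response ratio / Benchmarks: positive and negative control wells on each plate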
RGS4 pot – RGS4 potentiators or activators, primary screen, cell-based, HEK293 M3R inducible RGS4, calcium flux | carbachol calcium flux Fluo4; stronger effect = lower value | B-score at 10 µM | 310,000 compounds, 0.92% hits;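 active = B-score of the integrated calcium signal more than 4 SD below the library mean, with starting fluorescence not abnormally high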;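 also: negative B-score means reduced calcium response which marks RGS4 activation or potentiation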
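Material: M3R-expressing HEK293 line, RGS4 induced by doxycycline | Schedule: Overnight RGS4 induction, 30 min dye load 37 °C, 20 min compound RT | Measured by: Fluo4 fluorescence kinetic imaging of calcium | Read-out: Integrated calcium ratio converted to B score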
MrgX1 antag conf – MrgX1 receptor antagonists, duplicate retest, confirmation, HEK293 cells, Fluo-4 calcium flux | shares compounds with MrgX1 antag | BAM8-22 calcium flux; stronger effect = lower value | remaining BAM8-22 calcium response % of control (stronger effect = lower value), % at 10 µM | 2,300 compounds, 19% hits;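 active = remaining agonist calcium response no higher than 100% minus 3 SD of agonist-only control wells, with starting fluorescence near control levels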;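 also: agonist BAM8-22 given at a near maximal EC90 to ECmax level; peak minus minimum fluorescence divided by baseline after agonist addition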
HEK293 Ca flux – nonspecific calcium signal in parental HEK293, confirmation, counter-screen for MrgX1 antagonist project, parental HEK293 cells, Fluo-4 calcium flux; shares compounds with MrgX1 antag; Fluo-4 calcium fluorescence, FDSS; fluorescence ratio F(max-min)/F0 at 10 µM; 4,000 compounds, 2% hits; AID 624111, 2012;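 active = duplicate-averaged calcium fluorescence ratio at least three times the standard deviation of buffer wells, a nonspecific response in parental cells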
HEK293 Ca counter – calcium response in parental HEK293 cells, primary screen, counter-screen for MrgX1 allosteric activator project, cell-based, Fluo-4 calcium flux, duplicate; fluorescence ratio F(max-min)/F0 at 10 µM; 4,000 compounds, 0.4% hits; Fluo-4 fluorescence ratio; stronger effect = higher value; AID 624114, 2012; shares compounds with MrgX1 antag;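 active = calcium fluorescence ratio, averaged over duplicates, at least 3 SD of the buffer-well ratio, meaning a nonspecific response in receptor-free cells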;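 also: untransfected parental HEK293 lacking MrgX1 used as counterscreen for MrgX1 allosteric activators; fluorescence change taken during the second addition on a kinetic imager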
HEK293 Ca cntr2 – calcium response in parental HEK293 cells, primary screen, counter-screen for MrgX1 agonist project, cell-based, Fluo-4 calcium flux, duplicate, agonist mode. shares compounds with MrgX1 antag. Fluo-4 calcium fluorescence (FDSS); stronger effect = higher value. fluorescence ratio F(max-min)/F0 at 10 µM. 4,000 compounds, 8.7% hits. AID 624115, 2012;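 active = calcium fluorescence ratio at least three times the spread of buffer wells, meaning a non-specific response in parental cells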
* marks the source's active call; other numbers are inactive results; i = inactive; / = not tested or not shown; ! = repeats disagree. The list is not random: actives were taken first. Their share in the collection is about 3.5%.

SMILES	MrgX1 allo act	MrgX1 antag	RGS4 inh	MrgX1 agonist	RGS4 pot	MrgX1 antag conf	HEK293 Ca flux	HEK293 Ca counter	HEK293 Ca cntr2
O=C(Cc1cccs1)Nc1cccc(-c2nnc(-c3ccco3)o2)c1	i	-7.4*	i	i	i	i	i	i	i
CC(NC(N)=O)C(=O)OCc1ccc(Cl)cc1Cl (stereo not drawn)	i	-8.2*	i	i	i	i	i	i	i
COCCNC(=O)CN1C(=O)COc2ccc(S(=O)(=O)N3CCCCCC3)cc21	i	i	i	i	i	/	/	/	/
O=C(Nc1ccc2c(c1)OC1(CCCC1)O2)C1CC1	i	-5.9*	i	i	i	i	i	i	i
COc1ccc(N=N/C(=C\O)C(=O)c2cccs2)cc1	i	i	i	i	i	/	/	/	/
Cc1nn(CC(=O)NCc2ccccc2Cl)c(C)c1[N+](=O)[O-]	i	i	i	i	i	/	/	/	/
CN(CCO)c1c2c(nc3cc(-c4cccc(F)c4)nn13)CCCC2	i	-9.6*	i	i	i	i	i	i	i
Cc1ccc(NC(=O)COC(=O)C2CCC2)cc1S(=O)(=O)N1CCCCC1	i	-5.4*	i	i	i	84%*	i	i	i
O=C(c1ccc(N2CCN(C(=O)c3cccc(F)c3)CC2)cc1)c1cccc(F)c1	i	-4.6*	i	i	i	i	i	i	i
CC(=O)c1cccc(NC(=O)Oc2ccccc2)c1	i	-7.8*	i	i	i	i	i	i	i
C#CCOCCOCCOCCNc1nc(N2CCN(C(=O)CCCCCCCCCCNC(=O)[C@H]([C@@H](C)CC)n3cc(CCCCN=C(N)N)nn3)CC2)nc(N2CCN(C(=O)CCCCCCCCCCNC(=O)[C@@H]([C@H](C)O)n3cc(C)nn3)CC2)n1	i	i	/	i	/	/	/	/	/
COc1cccc(C(=O)NCC2(c3ccccc3)CCCC2)c1	i	i	i	i	i	/	/	/	/
CCOC(=O)COc1ccc2c(c1)C(=O)CC1(CCCCC1)O2	i	-7.6*	i	i	i	i	i	i	i
OCC[C@@H]1C[C@@H](O)[C@H](O)[C@@]2(OCc3ccccc32)O1	i	i	i	i	i	/	/	/	/
CC(=O)Nc1ccc(-c2ccc(NC(C)=O)cc2)cc1	i	i	i	i	i	/	/	/	/
COc1ccc2cc(/C=C/C(=O)c3ccco3)c(Cl)nc2c1	i	i	i	i	i	/	/	/	/
O=C(COc1ccc(CO)cc1Cl)Nc1ccc(F)cc1	i	-6.6*	i	i	i	85%*	i	i	i
CC1(C)CC(=O)c2c(-c3cccs3)n[nH]c2C1	i	-5.4*	i	i	i	i	i	i	i
Cc1ccc(C)n1-c1nnc(N2CCC(C(=O)NCCCN3CCN(C)CC3)CC2)s1	i	i	i	i	i	/	/	/	/
O=C1COc2ccc(C(=O)COC(=O)c3cc(S(=O)(=O)N4CCOCC4)ccc3F)cc2N1	i	i	i	i	i	/	/	/	/
O=C(CSc1nc2ccccc2s1)NCC1CCCO1 (stereo not drawn)	i	-5.9*	i	i	i	i	i	i	i
CN(C)CCNC(=S)Nc1ccccc1Cl	i	i	i	i	i	/	/	/	/
CC(C(=O)NCCN1C(=O)S/C(=C\c2cccs2)C1=O)N1C(=O)c2ccccc2C1=O (stereo not drawn)	i	i	i	i	i	/	/	/	/
O=C(NCC1CCCO1)c1ccc(Cn2c(=S)[nH]c3ccccc3c2=O)cc1 (stereo not drawn)	i	i	i	i	i	/	/	/	/
COc1ccc(OC)c2sc(NC(=O)c3ccc(Cl)s3)nc12	i	-5*	i	i	i	i	i	i	i
SMILES	MrgX1 allo act	MrgX1 antag	RGS4 inh	MrgX1 agonist	RGS4 pot	MrgX1 antag conf	HEK293 Ca flux	HEK293 Ca counter	HEK293 Ca cntr2
Cc1ccc2c(c1)sc(-c1ccc(N(C)C)cc1)[n+]2C	i	-11*	i	i	i	i	0.66*	i	i
CCC(CC)c1nnc(NC(=O)c2ccc(N3CCCC3=O)cc2)s1	i	-4.9*	i	i	i	i	i	i	i
Cc1ccc(C)c(S(=O)(=O)N2CCN(C(=O)c3cccnc3)CC2)c1	i	-11*	i	i	i	i	i	i	i
CCNC(=S)N1CCN(c2nc(-c3cccc(OC)c3)cs2)CC1	i	i	i	i	i	/	/	/	/
COc1ccc(CCNC(=O)C2CCCN2S(=O)(=O)c2ccc(F)cc2)cc1OC (stereo not drawn)	i	-9*	i	i	i	i	i	i	i
Cc1ccc(NC(=O)C2CCN(S(=O)(=O)c3ccc4c(c3)NC(=O)C(C)S4)CC2)cc1Cl (stereo not drawn)	i	-4.6*	i	i	i	86%*	i	i	i
CCN(CC)S(=O)(=O)c1ccc2oc(C(=O)NC(C)C)c(C)c2c1	i	i	i	i	i	/	/	/	/
O=C1OCCC1Sc1nnc(-c2cccc(Br)c2)o1 (stereo not drawn)	i	-5.1*	i	i	i	i	i	i	i
CCOC(=O)c1ccccc1NC(=O)COC(=O)C1CCN(S(=O)(=O)c2ccccc2C(=O)OC)CC1	i	-11*	i	i	i	i	i	i	i
O=C(CSc1nnc(CNC(=O)c2ccccc2)o1)Nc1ccc2c(c1)OCCO2	i	-5.6*	i	i	i	i	i	i	i
